The list is not random: actives were taken first. Their share in the collection is about 1.6%.
TLR4-MyD88 BLA: inhibitors of human TLR4-MyD88 binding | HeLa CL3-4 TLR4/MyD88 BLA complementation, FRET ratio | O00206+Q99836 | inhibition, % at 8.4 µM | actives 0.18% (n = 200,000); in the data active = inhibition above about 25%;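 also: 0% = vehicle and 100% = reference inhibitor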
TLR9-MyD88 inh: inhibitors of human TLR9-MyD88 binding. CHO BLA complementation TLR9-MyD88, CCF4 FRET ratio. actives 0.21% (n = 340,000). inhibition, % at 4.98 µM. AID 504734;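 active = inhibition above the mean over all tested compounds plus 3 SD, cut at about 21% in these data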;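 also: 0% = DMSO only wells and 100% = clavulanate BLA inhibitor control wells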
Beta2AR agonist: human beta-2 adrenergic receptor agonism by FAP; P07550; Am2.2-beta2AR cells, FAP receptor internalization, flow cytometry; response, % (test concentration not listed); actives 0.43% (n = 340,000); AID 504454;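 active = response above a set limit, near 3 SD of response in nonfluorescent compounds, cut at about 42% in these data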
Target sequence (P07550 whole entry, looked up): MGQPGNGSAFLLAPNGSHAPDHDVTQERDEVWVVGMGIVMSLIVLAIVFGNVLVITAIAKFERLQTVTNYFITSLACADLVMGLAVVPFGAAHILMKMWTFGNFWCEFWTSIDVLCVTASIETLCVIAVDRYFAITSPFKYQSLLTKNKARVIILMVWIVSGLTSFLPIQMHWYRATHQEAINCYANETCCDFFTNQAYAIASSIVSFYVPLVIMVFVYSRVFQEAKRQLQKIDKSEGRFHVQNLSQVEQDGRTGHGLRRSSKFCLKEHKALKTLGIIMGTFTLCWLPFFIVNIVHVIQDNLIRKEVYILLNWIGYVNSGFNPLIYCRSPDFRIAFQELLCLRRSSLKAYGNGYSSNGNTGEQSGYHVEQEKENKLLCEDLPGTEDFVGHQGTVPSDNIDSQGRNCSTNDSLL
Dynein cargo inh: blocks dynein driven cargo transport along microtubules; 3617.4 mouse cells, GR-EGFP nuclear translocation imaging; test concentration mostly 20 µM; stimulated with dexamethasone, 1 µM; hits give low values; z-score, hits read low; actives 0.47% (n = 220,000); AID 1381;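 active = plate z-score of nuclear minus cytoplasmic receptor signal below a set negative limit, without overly bright fluorescence or cell loss, cut at about -3.5 in these data, passing the limit was not always enough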;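 also: z-score of nuclear minus cytoplasmic ring GR-EGFP intensity difference per well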
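medium = tetracycline-free induction medium containing charcoal-stripped FBS | also added = 1.0 µM final dexamethasone stimulus | schedule = 48 h induction, 1 h compound, 30 min dex at 37 °C | technique = fixed, Hoechst-stained cells imaged at 10x for EGFP | measure = GR-EGFP nuclear translocation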
ABHD5-PLIN5 inh: blocks binding of human ABHD5 to perilipin-5; Q00G26+Q8WTS1; Split G. princeps luciferase complementation, luminescence, 4 h; inhibition, % at 4 µM; actives 0.78% (n = 360,000); AID 602281;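 active = inhibition above the mean inhibition across every tested compound plus 3 SD, cut at about 22% in these data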;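 also: 0% = DMSO only wells and the 100% control is not disclosed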
NOD2 RIPK2 PPI: NOD2-RIPK2 protein interaction inhibition. CHO BLA complementation NOD2-RIPK2, CCF4 ratio. O43353. actives 0.38% (n = 360,000). inhibition, % at 4.98 µM; in the data active = inhibition above about 21%;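 also: 0% = vehicle only and 100% = reference blocker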
TLR4 MyD88 cnf: TLR4-MyD88 interaction inhibition confirmed; shares compounds with TLR4-MyD88 BLA; HeLa CL3-4 BLA complementation, CCF4 FRET ratio; inhibition, % at 8.4 µM; actives 50% (n = 350);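 active = mean inhibition across three repeat runs above about 25% carried over from the earlier screen, limit read from the data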;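 also: plate controls were DMSO only for no effect and clavulanic acid blocking BLA at full dose for full effect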
BLA inhibitor ct: counter-screen for TLR4-MyD88 inhibitors: beta-lactamase reporter inhibitors; shares compounds with TLR4-MyD88 BLA; HeLa BLA reporter, CCF4 FRET ratio; inhibition, % at 8.4 µM; actives 63% (n = 350); AID 1237;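 active = mean inhibition over three repeats above about 26% taken from the earlier screen, limit read from the data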;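 also: HeLa cells stably expressing beta-lactamase reporter as counterscreen for TLR4-MyD88 inhibitors; 0% = DMSO and 100% = clavulanic acid full inhibition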
Dynein confirm: dynein cargo transport inhibition, confirmation | 3617.4 GR-EGFP nuclear translocation imaging, dexamethasone-induced | calls only at 20 µM | shares compounds with Dynein cargo inh | AID 463116 | actives 69% (n = 1,000);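 active = inhibition of receptor movement into the nucleus at or above a set limit in both runs, with normal cell brightness and cell count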;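 also: dexamethasone at 1 µM final in well for 30 min; nuclear minus cytoplasmic GR-EGFP mean intensity difference in channel 2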
TLR9-MyD88 conf: TLR9-MyD88 interaction inhibition, confirmation. actives 51% (n = 680). shares compounds with TLR9-MyD88 inh. CHO TLR9/MyD88 BLA complementation, CCF4 FRET ratio. inhibition, % at 4.98 µM. AID 540250;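 active = mean inhibition across three repeats above about 21% taken from the earlier screen, limit read from the data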;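 also: blue over green emission ratio reports constitutive TLR9 MyD88 association via BLA complementation; 0% = DMSO vehicle wells and 100% = clavulanate BLA inhibitor wells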
BLA counter-1: beta-lactamase reporter inhibition, counter-screen artifact | shares compounds with TLR9-MyD88 inh | CHO-BLA cells, CCF4 FRET ratio, BLA reporter | inhibition, % at 4.98 µM | actives 7% (n = 680) | AID 540251;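 active = mean inhibition above a 50% cutoff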;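 also: counterscreen of TLR9-MyD88 hits on CMV-driven BLA in CHO-K1 cells; 0% = DMSO alone and 100% = clavulanate blocking BLA; higher means less blue over green ratio so more BLA blockade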
TLR9 CHO tox: counter-screen for TLR9-MyD88 inhibitors: cytotoxicity in CHO cells; shares compounds with TLR9-MyD88 inh; luminescence; inhibition, % at 4.98 µM; actives 39% (n = 680); AID 588336; in the data active = inhibition above about 11%
ABHD5 PLIN5 conf: confirmation of human ABHD5-PLIN5 interaction inhibitors | inhibition, % at 4 µM | actives 67% (n = 2,200) | shares compounds with ABHD5-PLIN5 inh | biochemical ABHD5-PLIN5 interaction, luminescence; in the data active = inhibition above about 23%;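 also: 0% = DMSO vehicle wells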
HNF4 split-luc: HNF4 split-luciferase signal hit, counter-screen | shares compounds with ABHD5-PLIN5 inh | inhibition, % at 4 µM | actives 77% (n = 2,200) | HNF4 dimerization, luminescence, biochemical;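 active = mean inhibition across replicate wells exceeding the computed hit threshold, cut at about 13% in these data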;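 also: light from luciferase halves that rejoin when HNF4 fusion proteins dimerize; 0% = DMSO only wells and the 100% control is not given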
NOD2-RIPK2 conf: confirmation of human NOD2-RIPK2 interaction inhibitors. actives 70% (n = 1,200). shares compounds with NOD2 RIPK2 PPI. AID 624370. CHO cells, NOD2-RIPK2 BLA complementation, CCF4 FRET. inhibition, % at 4.98 µM;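 active = mean inhibition across replicates above a set limit taken from the earlier primary screen, cut at about 21% in these data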;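 also: 0% = DMSO-only wells and the high end = clavulanate BLA-blocked wells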
BLA counter-2: counter-screen for NOD2-RIPK2 interaction inhibitors: BLA reporter; shares compounds with NOD2 RIPK2 PPI; CHO BLA reporter, CCF4 FRET ratio, counterscreen; inhibition, % at 4.98 µM; actives 57% (n = 1,200); AID 624371;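 active = mean inhibition above the low-control mean inhibition plus three low-control SD, cut at about 11% in these data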;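 also: 0% = DMSO only wells and 100% = clavulanate high control wells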
The depositor's hits bear a star; x = no result shown; + = active, no number.

SMILES	TLR4-MyD88 BLA	TLR9-MyD88 inh	Beta2AR agonist	Dynein cargo inh	ABHD5-PLIN5 inh	NOD2 RIPK2 PPI	TLR4 MyD88 cnf	BLA inhibitor ct	TLR9-MyD88 conf	BLA counter-1	TLR9 CHO tox	NOD2-RIPK2 conf	BLA counter-2	others
O=S(=O)(c1ccc(NC(=S)N/N=C/c2c3ccccc3cc3ccccc23)cc1)N1CCOCC1	39*	4	1	-0.87	-11	22*	19	43*	x	x	x	49*	53*
Cc1cc(Cl)n2c(nc3cc(F)c(F)cc32)c1C#N	75*	71*	113*	-4.3*	6	63*	72*	86*	66*	54*	101*	90*	82*	Dynein confirm=+
Cn1cccc1/C=C1\CCC/C(=C\c2cccn2C)C1=O	35*	23*	8	-0.33	48*	-5	20	45*	26*	23	-3	x	x	ABHD5 PLIN5 conf=19;HNF4 split-luc=40*
Cc1cccc(S(=O)(=O)N[C@@H]2CC[C@@H](CCNS(=O)(=O)c3ccccc3F)O[C@@H]2CO)c1	x	x	x	x	-11	-12	x	x	x	x	x	x	x
Cc1ccc2nc(/C(C#N)=C\c3ccc([N+](=O)[O-])o3)[nH]c2c1	84*	24*	-364	14	-10	27*	83*	96*	57*	70*	75*	86*	70*
CS(=O)(=O)c1nc(-c2ccccc2)cc(C(F)(F)F)n1	31*	36*	40	-3	63*	60*	20	-17	35*	16	96*	x	x	ABHD5 PLIN5 conf=88*;HNF4 split-luc=104*
Cn1c(=O)c([N+](=O)[O-])c(-n2ccnc2)c2ccccc21	25*	4	40	-2.1	23*	5	-5	-13	x	x	x	x	x	ABHD5 PLIN5 conf=2;HNF4 split-luc=11
O=C(/C=C/NNC(=O)c1ccccc1)c1ccc(Br)cc1	12	9	12	-3	-5	4	x	x	x	x	x	x	x
CCN1C(=O)[C@H]2[C@@H](c3ccc(C(F)(F)F)cc3)N[C@]3(CCCN(Cc4ccc(F)cc4)C3=O)[C@H]2C1=O	x	15	x	x	-9	-4	x	x	x	x	x	x	x
O=Cc1s/c(=N\S(=O)(=O)c2ccccc2)n(CCCCl)c1Cl	30*	37*	104*	-5.7*	37*	85*	28*	2	42*	8	96*	96*	36*	Dynein confirm=+;ABHD5 PLIN5 conf=69*;HNF4 split-luc=107*
O=C1c2cccc3c([N+](=O)[O-])ccc(c23)C(=O)N1c1ccccn1	92*	81*	-114	1.5	6	90*	91*	114*	65*	85*	99*	93*	87*
Cc1ccc(-n2c(=O)cc(N3CC(C)OC(C)C3)[nH]c2=O)cc1 (configuration not stated)	-4	-8	-4	-0.27	19	1	x	x	x	x	x	x	x
CCOC(=O)[C@]12CCCC=C1N(CCC1=CCCCC1)C(=O)[C@H](CC(=O)NCc1cccs1)C2	x	x	x	x	3	-8	x	x	x	x	x	x	x
CCN(CC)c1ccc2c(c1)oc(=O)c1c(Cl)cc(=O)oc12	80*	50*	-302	0.091	14	62*	87*	109*	51*	74*	73*	89*	84*
CCc1ccc2c(c1)C1(NN=C(c3cccc4ccccc34)S1)C(=O)N2 (configuration not stated)	31*	27*	-1	-0.24	-11	30*	3	28*	x	x	x	4	8
CCOC(=O)c1c(-c2ccccc2)csc1NC(=O)/C(C#N)=C/c1ccc(OC)c(OC)c1	9	-4	1	4.3	-12	-18	x	x	x	x	x	x	x
Nc1cccnc1S(=O)(=O)c1ccccc1	x	-7	-1	x	2	-7	x	x	x	x	x	x	x
CC(C)SC1=NC(C)(C)C=C(/C=C/c2c(Cl)cccc2Cl)N1	-9	7	10	-1	10	-4	x	x	x	x	x	x	x
CC(C)OC(=O)c1sc2nc(-c3ccccc3)ccc2c1N	49*	38*	-6	0.87	-6	24*	48*	77*	42*	45	8	64*	73*
O=C(Nc1ccccc1C(F)(F)F)C1CCN(C(=O)c2cccs2)CC1	x	-3	-1	x	-4	1	x	x	x	x	x	x	x
CCN(CC)c1ccc(/C=C/C(=O)c2ccc(Br)cc2)cc1	55*	34*	x	-6.9	-4	59*	53*	74*	39*	47	-5	78*	79*	Dynein confirm=+
Cc1ncc(N=Nc2ccccc2Cl)c(-c2ccccc2)n1	-11	7	-1	-0.23	5	5	x	x	x	x	x	x	x
Cc1ccc(-c2cc(-c3ccccc3)c3c(N)c(S(C)(=O)=O)sc3n2)cc1	28*	46*	2	0.81	6	35*	31*	50*	x	x	x	62*	71*
CCC(C)C(=O)Nc1cc(OC)c(OC)cc1C(=O)O (configuration not stated)	-3	3	2	-0.44	0	-1	x	x	x	x	x	x	x
O=[N+]([O-])c1ccc(N/N=C/c2c[nH]c3ccccc23)cc1	40*	44*	-214	-8.4	10	36*	28*	53*	29*	24	9	46*	47*	Dynein confirm=+
